Tests used:
Format in all cases: cell-based
[1] = target: ABCB1 (P-gp) (Homo sapiens, UniProt P08183); assay: Inhibition of ABCB1 in human A2780/ADR cells at 10 uM preincubated for 30 mins followed by calcein AM addition and measured at 60 secs time interval by fluorescence assay relative to cyclosporine A; details: probe calcein AM
[2] = target: ATP-dependent translocase ABCB1 (Homo sapiens, UniProt P08183); assay: Inhibition of ABCB1 in human A2780/ADR cells preincubated for 30 mins followed by calcein AM addition and measured at 60 secs time interval by fluorescence assay
[3] = target: ABCC1 (MRP1) (Homo sapiens, UniProt P33527); assay: Inhibition of ABCC1 in human H69AR cells at 10 uM preincubated for 30 mins followed by calcein-AM addition measured at 60 secs time interval by fluorescence assay relative to control; details: probe calcein-AM
How it was run: (§1)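 Calcein AM accumulation assay in H69AR small-cell lung cancer cells, which express only ABCC1. Inhibited efflux lets calcein AM build up intracellularly, where esterases cleave it to fluorescent calcein. The screen used 10 µM, scaled to a standard ABCC1 inhibitor at 10 µM as 100%. Hits reaching ≥20% inhibition (+SEM) went on to IC50 curves, constrained to that 100% maximum. Values are means of ≥3 independent experiments in duplicate ± SEM.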

[4] = target: T1, Multidrug resistance-associated protein 1 (Homo sapiens, UniProt P33527); assay: Inhibition of ABCC1 in human H69AR cells preincubated for 30 mins followed by calcein-AM addition measured at 60 secs time interval by fluorescence assay; how it was run: as §1
[5] = target: T2, ABCG2 (BCRP) (Homo sapiens, UniProt Q9UNQ0); assay: Inhibition of ABCG2 (unknown origin) expressed in MDCK2 cells co-expressing BCRP (unknown origin) assessed as effect on pheophorbide A accumulation at 10 uM pre-incubated for 20 mins followed by pheophorbide A addition and measured after 120 mins by flow cytometric analysis relative to Ko143; details: probe pheophorbide A
T2 sequence (Q9UNQ0 whole entry): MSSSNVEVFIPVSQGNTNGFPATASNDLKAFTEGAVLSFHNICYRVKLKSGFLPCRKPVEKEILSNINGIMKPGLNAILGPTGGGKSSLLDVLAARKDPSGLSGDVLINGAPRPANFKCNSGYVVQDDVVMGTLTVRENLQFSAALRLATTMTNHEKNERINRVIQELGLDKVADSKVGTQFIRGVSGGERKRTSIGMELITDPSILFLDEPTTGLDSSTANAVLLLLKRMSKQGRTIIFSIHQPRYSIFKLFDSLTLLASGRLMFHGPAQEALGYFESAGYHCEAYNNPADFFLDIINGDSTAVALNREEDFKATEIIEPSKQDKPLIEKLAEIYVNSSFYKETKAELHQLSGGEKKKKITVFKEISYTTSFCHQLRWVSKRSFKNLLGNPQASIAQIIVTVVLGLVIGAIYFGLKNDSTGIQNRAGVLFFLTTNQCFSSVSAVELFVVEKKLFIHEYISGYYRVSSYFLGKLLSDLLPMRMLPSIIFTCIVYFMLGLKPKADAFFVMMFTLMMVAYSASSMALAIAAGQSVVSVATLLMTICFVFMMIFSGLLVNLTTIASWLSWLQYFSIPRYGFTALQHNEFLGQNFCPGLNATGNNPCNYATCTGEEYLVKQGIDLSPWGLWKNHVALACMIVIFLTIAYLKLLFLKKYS
How it was run: (§2)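 Pheophorbide A accumulation assay in ABCG2-transfected MDCK II BCRP cells. Ko143 at 10 µM set 100% and no compound set 0%. Screening was at 10 µM; compounds reaching >20% (+SEM) got IC50 curves constrained to the Ko143 maximum at 10 µM. Values are reported as mean ± SEM.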

[6] = target: T3, Broad substrate specificity ATP-binding cassette transporter ABCG2 (Homo sapiens, UniProt Q9UNQ0); assay: Inhibition of ABCG2 (unknown origin) expressed in MDCK2 cells co-expressing BCRP (unknown origin) assessed as effect on pheophorbide A accumulation pre-incubated for 20 mins followed by pheophorbide A addition and measured after 120 mins by flow cytometric analysis; how it was run: as §2
T3 sequence (Q9UNQ0 whole entry): T2 sequence (Q9UNQ0 whole entry)

[7] = target: T1, Multidrug resistance-associated protein 1; assay: Inhibition of MRP1 in human COR-L23/R cells assessed reduction in tritiated daunomycin efflux incubated for 2 hrs by radioactivity-based assay

Sequence of ABCB1 (P-gp) (P08183 whole entry): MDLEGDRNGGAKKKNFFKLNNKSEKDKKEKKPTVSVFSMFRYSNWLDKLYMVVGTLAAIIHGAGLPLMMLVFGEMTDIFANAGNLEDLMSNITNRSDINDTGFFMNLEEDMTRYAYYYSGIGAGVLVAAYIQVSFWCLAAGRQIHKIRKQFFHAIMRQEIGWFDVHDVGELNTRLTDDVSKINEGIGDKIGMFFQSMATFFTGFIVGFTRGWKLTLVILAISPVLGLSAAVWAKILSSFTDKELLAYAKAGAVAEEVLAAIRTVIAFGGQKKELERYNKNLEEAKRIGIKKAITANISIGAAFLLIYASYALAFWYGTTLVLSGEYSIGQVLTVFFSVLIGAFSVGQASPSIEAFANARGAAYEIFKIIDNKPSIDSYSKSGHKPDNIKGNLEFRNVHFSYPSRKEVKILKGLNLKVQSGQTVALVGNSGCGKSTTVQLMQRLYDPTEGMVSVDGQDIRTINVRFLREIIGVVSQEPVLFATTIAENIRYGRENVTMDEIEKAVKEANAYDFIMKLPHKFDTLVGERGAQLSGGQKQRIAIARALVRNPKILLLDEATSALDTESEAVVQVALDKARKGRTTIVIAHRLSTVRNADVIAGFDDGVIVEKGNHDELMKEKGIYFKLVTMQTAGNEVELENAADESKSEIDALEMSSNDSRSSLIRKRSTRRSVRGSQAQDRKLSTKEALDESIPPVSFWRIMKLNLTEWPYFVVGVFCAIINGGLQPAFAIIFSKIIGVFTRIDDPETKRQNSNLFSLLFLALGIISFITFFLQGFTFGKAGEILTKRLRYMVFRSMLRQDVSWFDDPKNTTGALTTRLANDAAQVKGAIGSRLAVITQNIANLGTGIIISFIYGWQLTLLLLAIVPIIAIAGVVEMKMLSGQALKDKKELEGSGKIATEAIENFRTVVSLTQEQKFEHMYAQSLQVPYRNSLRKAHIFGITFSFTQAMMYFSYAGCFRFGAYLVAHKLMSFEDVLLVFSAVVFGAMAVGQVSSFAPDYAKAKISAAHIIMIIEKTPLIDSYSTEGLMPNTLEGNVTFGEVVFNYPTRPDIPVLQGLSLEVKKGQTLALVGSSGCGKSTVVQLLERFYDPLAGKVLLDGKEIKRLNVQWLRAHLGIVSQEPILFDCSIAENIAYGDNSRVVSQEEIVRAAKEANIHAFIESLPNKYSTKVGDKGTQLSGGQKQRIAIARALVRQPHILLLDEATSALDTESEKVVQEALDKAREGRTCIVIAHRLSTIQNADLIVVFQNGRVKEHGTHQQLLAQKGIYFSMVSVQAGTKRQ
Sequence of ATP-dependent translocase ABCB1 (P08183 whole entry): as above
Sequence of ABCC1 (MRP1) (P33527 whole entry): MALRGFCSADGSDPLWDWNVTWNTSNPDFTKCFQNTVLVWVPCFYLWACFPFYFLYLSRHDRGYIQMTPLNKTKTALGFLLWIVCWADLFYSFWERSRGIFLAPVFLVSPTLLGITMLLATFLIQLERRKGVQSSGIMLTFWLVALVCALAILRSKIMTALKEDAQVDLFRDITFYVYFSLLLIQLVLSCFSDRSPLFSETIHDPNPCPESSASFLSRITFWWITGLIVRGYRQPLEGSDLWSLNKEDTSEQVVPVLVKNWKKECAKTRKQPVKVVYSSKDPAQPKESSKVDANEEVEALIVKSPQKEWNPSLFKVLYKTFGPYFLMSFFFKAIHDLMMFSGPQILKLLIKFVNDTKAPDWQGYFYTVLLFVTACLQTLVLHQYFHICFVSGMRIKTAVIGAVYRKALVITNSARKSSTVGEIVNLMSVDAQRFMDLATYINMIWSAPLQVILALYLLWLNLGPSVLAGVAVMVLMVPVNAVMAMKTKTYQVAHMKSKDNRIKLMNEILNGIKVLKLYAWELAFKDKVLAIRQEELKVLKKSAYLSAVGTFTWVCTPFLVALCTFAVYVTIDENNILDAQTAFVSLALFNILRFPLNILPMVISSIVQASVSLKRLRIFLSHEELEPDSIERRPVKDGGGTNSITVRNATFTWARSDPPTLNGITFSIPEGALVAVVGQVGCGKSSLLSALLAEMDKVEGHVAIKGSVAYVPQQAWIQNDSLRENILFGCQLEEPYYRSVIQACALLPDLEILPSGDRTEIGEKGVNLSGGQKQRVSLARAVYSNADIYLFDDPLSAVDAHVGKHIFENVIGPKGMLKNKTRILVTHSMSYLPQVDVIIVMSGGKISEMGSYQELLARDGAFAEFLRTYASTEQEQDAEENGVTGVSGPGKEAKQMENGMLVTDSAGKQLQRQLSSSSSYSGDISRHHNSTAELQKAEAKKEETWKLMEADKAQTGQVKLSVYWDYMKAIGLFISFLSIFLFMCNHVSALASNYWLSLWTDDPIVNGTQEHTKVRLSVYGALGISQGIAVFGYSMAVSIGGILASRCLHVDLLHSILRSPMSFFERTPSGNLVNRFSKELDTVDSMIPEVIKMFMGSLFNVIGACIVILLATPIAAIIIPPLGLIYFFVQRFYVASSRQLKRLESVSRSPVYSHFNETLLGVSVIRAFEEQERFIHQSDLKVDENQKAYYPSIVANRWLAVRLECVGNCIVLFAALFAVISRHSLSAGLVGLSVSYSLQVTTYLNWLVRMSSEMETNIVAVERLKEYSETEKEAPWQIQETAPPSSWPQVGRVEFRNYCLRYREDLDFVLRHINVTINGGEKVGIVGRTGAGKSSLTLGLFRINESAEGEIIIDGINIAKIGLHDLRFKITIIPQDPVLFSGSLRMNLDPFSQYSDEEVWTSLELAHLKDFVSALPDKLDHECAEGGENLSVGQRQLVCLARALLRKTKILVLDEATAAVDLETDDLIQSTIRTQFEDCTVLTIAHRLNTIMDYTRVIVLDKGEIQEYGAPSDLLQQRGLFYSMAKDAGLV
T1 sequence (P33527 whole entry): as above

Row | inhibition at 1 min, 10 µM [1] [%] | IC50 [2] [µM] | inhibition at 1 min, 10 µM [3] [%] | IC50 [4] [µM] | inhibition at 2 h, 10 µM [5] [%] | IC50 [6] [µM] | IC50 [7] [µM] | Compound
1 | ≥ 20 | 4.83 | ≥ 20 | 22.7 | ≥ 20 | 1.39 |  | Cc1nc2cc(NC(=O)C3CCCN(c4cc(-n5cccn5)ncn4)C3)ccc2s1 (stereo not drawn)
2 | ≥ 20 | 2.81 |  |  | ≥ 20 | 8.68 |  | Cc1cc(C)c2c(n1)sc1c(N3CCN(Cc4ccccc4Cl)CC3)ncnc12
3 |  |  |  |  | ≥ 20 | 10.4 |  | O=C(c1ccc2c(c1)OCCO2)C1CCN(C(=O)c2ccc(-n3cccn3)cc2)CC1
4 | ≥ 20 | 27.8 | ≥ 20 | 39.3 | ≥ 20 | 16 |  | O=C(c1cc(-c2cccnc2)nc2ccccc12)N1CCN(Cc2cccs2)CC1
5 | ≥ 20 | 17.7 | ≥ 20 | 36.3 | ≥ 20 | 10.2 |  | C[C@@]1(C(=O)Nc2ccc(F)nc2)CCCN1c1nc(Nc2cc(C3CC3)n[nH]2)c2cccn2n1 [BMS-754807]

Continued, molecule first:

Row | Compound | inhibition at 1 min, 10 µM [1] [%] | IC50 [2] [µM] | inhibition at 1 min, 10 µM [3] [%] | IC50 [4] [µM] | inhibition at 2 h, 10 µM [5] [%] | IC50 [6] [µM] | IC50 [7] [µM]
6 | Cc1ccccc1-n1c(SCC(=O)N2CCN(Cc3ccccc3)CC2)nnc1-c1cccnc1 | ≥ 20 | 15.6 |  |  |  |  | 
7 | Cc1ccccc1-n1nnnc1SCC(=O)N1CCN(Cc2ccccc2)CC1 | ≥ 20 | 26.4 |  |  |  |  | 
8 | Fc1ccccc1N1CCN(Cc2csc(-c3ccc4c(c3)OCO4)n2)CC1 | ≥ 20 | 15.4 |  |  | ≥ 20 | 11.2 | 
9 | CCCc1cc(N2CCN(CCOc3cccc4ccccc34)CC2)n2nc3nc(C)cc(C)c3c2n1 | ≥ 20 | 14.5 |  |  | ≥ 20 | 11.8 | 
10 | CCOC(=O)Cn1c2cccc(C(N)=O)c2c2ncnc(N3CCN(CCc4ccc(F)c(F)c4)CC3)c21 |  |  |  |  |  |  | 0.122
11 | N#Cc1ccc(CN2CCN(C(=O)c3cn(Cc4ccccc4)nc3-c3cccnc3)CC2)cc1 |  |  |  |  | ≥ 20 | 15.4 | 
12 | O=C(CSc1nnc(-c2ccc(F)cc2)o1)N1CCN(Cc2ccc3c(c2)CCO3)CC1 | ≥ 20 | 31 |  |  | ≥ 20 | 14.4 | 

— ChEMBL document CHEMBL4350954, “Identification of Thienopyrimidine Scaffold as an Inhibitor of the ABC Transport Protein ABCC1 (MRP1) and Related Transporters Using a Combined Virtual Screening Approach” (J Med Chem, 2019)
